Screening data: PubChem, Johns Hopkins Ion Channel Center
RGS4 block: inhibitors of human RGS4; HEK293 M3R/RGS4 inducible, Fluo-4 calcium flux; stronger effect = higher value; triggered by carbachol at its EC20; P49798; hit rate 0.45% among 310,000; B-score at 10 µM;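 active = B-score, a plate-corrected calcium signal, over three deviations above library mean, with baseline fluorescence within five deviations of library mean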;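 note: RGS4 expression induced by doxycycline in cells with stable M3 receptor; B-score is computed from the integrated fluorescence ratio over baseline after carbachol; higher B-score means a larger calcium signal and so more RGS4 inhibition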
Target sequence (P49798 whole entry, looked up): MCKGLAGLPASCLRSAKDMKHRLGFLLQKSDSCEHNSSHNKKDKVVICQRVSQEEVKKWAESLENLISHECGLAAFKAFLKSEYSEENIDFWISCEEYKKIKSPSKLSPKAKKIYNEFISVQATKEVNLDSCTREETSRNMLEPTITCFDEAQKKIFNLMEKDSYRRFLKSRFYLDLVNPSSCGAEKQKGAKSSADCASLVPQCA
RGS4 pot: potentiators or activators of RGS4; B-score at 10 µM; hit rate 0.92% among 310,000; HEK293 M3R/inducible RGS4, carbachol calcium flux Fluo4; stronger effect = lower value;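 active = B-score of the integrated calcium signal more than 4 SD below the library mean, with starting fluorescence not abnormally high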;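 note: negative B-score means reduced calcium response which marks RGS4 activation or potentiation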
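Material: M3R-expressing HEK293 line, RGS4 induced by doxycycline | Schedule: Overnight RGS4 induction, 30 min dye load 37 °C, 20 min compound RT | Measured by: Fluo4 fluorescence kinetic imaging of calcium | Read-out: Integrated calcium ratio converted to B score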
MrgX1 PAM: human MrgX1 positive allosteric modulation, primary screen; Q96LB2; MrgX1-HEK293, Fluo-4 calcium flux, FDSS; stronger effect = higher value; B-score at 10 µM; hit rate 0.63% among 310,000;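 active = plate-corrected calcium response at least 3 library SD above typical, normal starting fluorescence, not activating the receptor alone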;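 note: compound read alongside a low EC10 to EC30 dose of BAM8-22 agonist; peak minus trough fluorescence over baseline measured at the second addition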
Target sequence (Q96LB2 whole entry, looked up): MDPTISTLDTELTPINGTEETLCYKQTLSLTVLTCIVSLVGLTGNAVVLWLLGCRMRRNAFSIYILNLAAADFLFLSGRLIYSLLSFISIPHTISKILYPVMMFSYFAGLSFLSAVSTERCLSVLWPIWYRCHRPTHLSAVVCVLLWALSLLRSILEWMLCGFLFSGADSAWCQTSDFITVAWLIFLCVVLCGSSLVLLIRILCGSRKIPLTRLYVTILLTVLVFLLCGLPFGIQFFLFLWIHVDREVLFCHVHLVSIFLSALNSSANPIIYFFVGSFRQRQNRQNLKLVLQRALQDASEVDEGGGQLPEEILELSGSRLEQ
MrgX1 antag: antagonists of human MrgX1 receptor; MRGX1-HEK293 calcium flux, Fluo-4, BAM8-22 antagonism; stronger effect = lower value; AID 588676; B-score at 10 µM; hit rate 1.3% among 310,000;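 active = calcium-response B-score plate-corrected more than 3 library SD below zero, starting fluorescence within 5 deviations, no agonist response on first addition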;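 note: peak minus trough fluorescence over baseline after final BAM8-22 challenge near maximal dose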
MrgX1 ag: human MrgX1 receptor agonism, primary screen; B-score at 10 µM; hit rate 0.44% among 310,000; Q96LB2; MrgX1-HEK293 cells, Fluo-4 calcium fluorescence, agonist mode; stronger effect = higher value;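 active = calcium response B-score plate-corrected fluorescence ratio at least 3 library SD, with starting fluorescence B-score inside 5 SD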
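System – MrgX1-expressing HEK293 cells · Incubation – cells plated overnight, dye loaded 0.5 h 37 °C, 0.5 h room temperature · Technique – kinetic Fluo-4 NW fluorescence of intracellular calcium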
RGS4 block valid: RGS4 inhibitor validation; hit rate 65% among 1,700; calcium response, % at 10 µM; shares compounds with RGS4 block; HEK293 M3R/RGS4, carbachol calcium Fluo-4 fluorescence; carbachol added at its EC20; 0 = buffer wells, 100 = carbachol control;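 active = duplicate-averaged calcium response above the buffer-only control mean plus 5 SD of those controls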;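 note: integrated fluorescence ratio F max minus min over baseline F0; higher response in RGS4-induced cells means RGS4 inhibition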
M3R Ca ctr: non-induced cell nonspecific activity of RGS4 inhibitors; HEK293 M3R non-induced, carbachol calcium Fluo-4; submaximal (EC20) carbachol stimulus; buffer wells 0%, carbachol control wells 100%; shares compounds with RGS4 block; hit rate 20% among 1,900; activity (percent), % at 10 µM; AID 493000; call rule not given here;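 note: RGS4 induction absent so cells express M3R without RGS4; higher means more calcium signal and flags a non-specific hit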
M3R basal Ca ctr: signal in non-induced cells without carbachol, RGS4 inhibitor counter-screen. AID 493001. shares compounds with RGS4 block. calcium response (agonist-mode artifact), % at 10 µM. HEK293 M3R/RGS4 non-induced, Fluo-4 calcium, no carbachol; normalised: buffer wells 0%, carbachol wells 100%. hit rate 22% among 1,900;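 active = duplicate-averaged calcium rise in uninduced cells above buffer wells' mean plus 5 SD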
* hit, by the source's call; i = inactive; nt = no result shown. An excerpt weighted towards active compounds, which were near 3.5% of everything screened.

SMILES	RGS4 block	RGS4 pot	MrgX1 PAM	MrgX1 antag	MrgX1 ag	RGS4 block valid	M3R Ca ctr	M3R basal Ca ctr
O=C(O)C1C2CCC(O2)C1C(=O)Nc1ccc(F)c(Cl)c1 (stereo not given)	i	i	i	i	i	nt	nt	nt
CCC1(C)N=C(N)Nc2nc3cc(C)c(C)cc3n21 (stereo not given)	i	i	i	i	i	nt	nt	nt
O=C(NCc1ccccc1OC(F)(F)F)C1CCC(=O)N(C2CC2)C1 (stereo not given)	i	i	i	i	i	nt	nt	nt
O=S1(=O)[C@H]2C[C@@H]3C=C[C@]2(CN1Cc1ccc(C(F)(F)F)cc1)O3	i	i	i	i	i	nt	nt	nt
Cc1ccc(C(=O)NCC(=O)N2CCc3ccccc3C2)cc1C	i	i	i	i	i	nt	nt	nt
CC1=NN(Cc2ccccc2)C(=O)C1C(c1ccccc1)C(C#N)C#N (stereo not given)	i	i	i	i	i	i	i	i
CCOc1cc(/C=C\[N+](=O)[O-])ccc1OCC(=O)N1CCOCC1	28*	i	i	i	i	43%*	32%*	12%*
CCc1nc(CNC(=O)C2CCC(=O)N(Cc3ccccc3F)C2)no1 (stereo not given)	i	i	nt	nt	nt	nt	nt	nt
COc1ccccc1NC(=O)c1cnc(SCC(=O)NCC2CCCO2)n(C)c1=O (stereo not given)	5.4*	i	i	i	i	9.0%*	i	i
CCN1/C(=C/C=C/C=C/c2sc3ccccc3[n+]2CC)Sc2ccccc21	i	i	i	i	i	nt	nt	nt
Cc1onc(-c2ccccc2)c1NC(=O)N(CCC#N)Cc1cccs1	i	i	i	i	i	i	i	i
O=C(NCCN1CCOCC1)C1CCN(S(=O)(=O)N2CCCC2)CC1	i	i	i	i	i	nt	nt	nt
C=CCNc1nnc(SC2CC(=O)N(c3ccc(OC)cc3)C2=O)s1 (stereo not given)	5.7*	i	i	i	i	9.0%*	i	i
Cc1cccc(C2c3[nH]c4ccccc4c3CCN2C(=O)Cc2nc(-c3ccccc3)n[nH]2)n1 (stereo not given)	5.7*	i	i	i	i	10%*	i	i
O=C(CCN1CCOCC1)c1ccccc1	i	i	i	i	i	i	36%*	23%*
Fc1ccc(N2CCN(Cc3cn[nH]c3-c3ccccc3)CC2)cc1	i	i	i	i	i	nt	i	i
Cc1ccn(CCC(=O)N2CCCC(CCC(=O)N3CCN(c4ccccn4)CC3)C2)n1 (stereo not given)	i	i	i	i	i	nt	nt	nt
COc1ccc2[nH]c(=O)c(CN(C3CCCCC3)C(c3nnnn3Cc3ccco3)C(C)C)cc2c1 (stereo not given)	7.6*	i	i	-4.5*	i	7.5%*	i	24%*
Cc1cc(-c2cc(-c3ccc(Cl)cc3)nc(N)c2C#N)co1	9.8*	i	i	i	i	5.0%*	i	i
COc1cccc(CNc2ccccc2O)c1OCc1ccccc1F	i	i	i	i	i	nt	nt	nt
O=C(NCc1ccccc1Cl)c1ccc(S(=O)(=O)Nc2cccc(C(F)(F)F)c2)cc1	i	i	i	i	i	nt	nt	nt
COC(=O)c1ccc(Cn2cc(/C=C\[N+](=O)[O-])c3ccccc32)o1	5.4*	i	i	i	i	67%*	48%*	40%*
CCCOc1ccc(C(=O)CCN2CCCCC2)cc1	i	i	i	i	i	i	i	12%*
COc1ccc(C2CC(c3ccccc3)=NN2c2ccc(S(N)(=O)=O)cc2)cc1OC (stereo not given)	8.5*	i	i	i	i	53%*	66%*	i
CCN(CC)CCCNC(=S)N(CCO)Cc1cc2cc3c(cc2[nH]c1=O)OCCO3	i	i	i	i	i	i	i	i
SMILES	RGS4 block	RGS4 pot	MrgX1 PAM	MrgX1 antag	MrgX1 ag	RGS4 block valid	M3R Ca ctr	M3R basal Ca ctr
Cn1c(C(=O)N2CCN(c3ccccc3)CC2)cc2cc(Cl)ccc21	i	i	i	i	i	nt	nt	nt
Cc1ccc(-n2[nH]c(C)c(C=Nc3ccc(S(=O)(=O)Nc4nccs4)cc3)c2=O)cc1C	i	i	i	i	i	nt	i	i
Nc1nc(Nc2ccccc2)sc1C(=O)c1ccccc1	13*	i	i	i	i	23%*	38%*	i
COc1cc(/C=C(\NC(=O)c2ccccc2)C(=O)NC(C(=O)O)c2ccccc2)cc(OC)c1OC (stereo not given)	i	i	i	i	i	nt	nt	nt
COc1nc(-c2cnccn2)sc1C	i	i	i	i	i	nt	nt	nt
COC(=O)c1c(NC(=O)CN2C(=O)NC3(CCC(C(C)(C)C)CC3)C2=O)sc2c1CCCCC2 (stereo not given)	i	i	i	i	i	nt	nt	nt
O=[N+]([O-])c1c(Nc2ccccn2)cc(Cl)c2nonc12	10*	i	i	-4.7*	i	54%*	i	8.0%*
CN(C)/N=C/C=C1\CCC/C(=C\c2ccc(F)c(F)c2)C1=O	23*	i	i	i	i	8.5%*	i	i
COc1cc(CC(=O)Nc2ccc(S(=O)(=O)N(C)C)cc2)cc(OC)c1OC	nt	nt	i	i	i	nt	nt	nt
COc1cc(/C=C/[N+](=O)[O-])ccc1OCc1cccc(C(=O)O)c1	72*	i	nt	nt	nt	174%*	57%*	8.0%*
O=C(/C=C\Nc1ccc2c(c1)OCO2)c1ccc(Cl)s1	i	i	i	i	i	nt	nt	nt
O=C(NCC1CC1)[C@]1(C(F)(F)F)C[C@H](CCC2CCCCC2)CCCO1	i	i	i	i	i	nt	nt	nt
Cc1ccc2c(c1)c1c(n2CC(O)Cn2c(C)nc3ccccc32)/C(=N\O)CCC1 (stereo not given)	15*	i	i	i	i	42%*	i	i
O=C(NCc1cccc(Cl)c1)c1ccc2c(c1)OCO2	i	i	i	i	i	nt	nt	nt
COc1cc(/C=C2\COC/C(=C\c3cc(OC)c(OC)c(OC)c3)C2=O)cc(OC)c1OC	6.4*	i	nt	nt	nt	20%*	i	i
CCOc1cc(/C=C2\CN(C)C/C(=C\c3ccc(O)c(OCC)c3)C2=O)ccc1O	i	i	i	i	i	nt	nt	nt
O=C1CSc2ccc(S(=O)(=O)N3CCN(c4ccccc4F)CC3)cc2N1	i	i	i	i	i	nt	nt	nt
